Counter-ions that a name gives are not always drawn.
How the values were obtained:
[1] = Inhibitory concentration against the growth of 2SC/20 cell line after 72 hr of drug exposure by MTT test; details: Mesocricetus auratus
[2] = Inhibitory concentration against the growth of HET-SR-2SC-LNM cell line after 72 hr of drug exposure by MTT test; details: Mesocricetus auratus
[3] = Inhibitory concentration against the growth of HET-SR-2SC-LNM cell line after 72 hr of drug exposure by MTT test; format: functional, Cricetulus griseus
[4] = Inhibitory concentration against the growth of 2SC/20 cell line after 72 hr of drug exposure by MTT test; format: functional, Cricetulus griseus
Method in brief: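 Syrian hamster embryo fibroblasts (parental line or its colchicine-selected Pgp-positive 2SC/20 subline), grown in DMEM with 5% FBS at 37 °C, 5% CO2; selective agent withdrawn 2 days before use. (3–4) × 10³ cells per well, treated 16 h after plating, exposed 72 h. MTT (2 mg/mL solution) added for 3 h, formazan dissolved in acidified DMSO, absorbance read at 540 nm.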

[5] = Cytotoxicity against cell line HET-SR-2SC-LNM of hamster determined by MTT test; details: Mesocricetus auratus
[6] = Cytotoxicity against cell line COR/L23P determined by MTT test; format: functional; details: Homo sapiens
Method in brief: (§1)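 MTT assay after 72 h exposure, in duplicate. Human lung carcinoma COR L23/P and its adriamycin-selected MRP-mediated subline COR L23/R seeded at 5×10^3 per 200 µL. K562 leukemia cells and K562 transduced with human MDR1 (not drug-selected) seeded at 3×10^4 per 200 µL. MTT 3 h, read at 540 nm. Mean ± SE of three experiments.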

Homo sapiens [7] = organism: Homo sapiens; assay: Cytotoxicity against cell line mS/0.5 and pgp determined by MTT test; format: functional
[8] = Cytotoxicity against cell line 2SC/20 of hamster determined by MTT test; details: Mesocricetus auratus
[9] = Index of sensitisation (IS) calculated as mean IC50 for cells incubated with ADM and of 2SC/2O; format: functional
Method in brief: (§2)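 HET-SR-2SC-LNM or 2SC/20 cells exposed for 72 h to a vinblastine or adriamycin dose series, alone or with modulator at 5 µM. IC50 by MTT (540 nm). IS is the mean IC50 with the drug alone divided by the mean IC50 with drug plus modulator. Four repeats.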

K562 [10] = assay: Cytotoxicity against cell line K562i/S9 and pgp determined by MTT test; format: functional, cell-based; details: Homo sapiens
Method in brief: as §1, with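 “200 µL. Non-fibroblast lines grown in RPMI-1640 with 5% FBS. MTT 3” for “200 µL. MTT 3”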

[11] = Cytotoxicity against cell line McA RH 7777/0.4 and Pgp determined by MTT test; format: functional; details: Rattus norvegicus, McA-RH7777
[12] = Cytotoxicity against cell line McA RH 7777 determined by MTT test; format: functional; details: Rattus norvegicus, McA-RH7777
K562 [13] = assay: Cytotoxicity against cell line K562 determined by MTT test; format: functional, cell-based; details: Homo sapiens
Method in brief: as §1, with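 “200 µL. Non-fibroblast lines grown in RPMI-1640 with 5% FBS. MTT 3” for “200 µL. MTT 3”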

[14] = Index of sensitisation (IS) calculated as mean IC50 for cells incubated with VBL and of 2SC/2O; format: functional
Method in brief: as §2

[15] = Partition coefficient (logP); format: physicochemical; details: octanol/water
[16] = Cytotoxicity against cell line COR/L23R and MRP determined by MTT test; format: functional; details: Homo sapiens, COR-L23/R
Method in brief: as §1, with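 “200 µL. Non-fibroblast lines grown in RPMI-1640 with 5% FBS. MTT 3” for “200 µL. MTT 3”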

Homo sapiens [17] = organism: Homo sapiens; assay: Cytotoxicity against cell line mS determined by MTT test; format: functional
[18] = Index of sensitisation (IS) calculated as mean IC50 for cells incubated with VBL and of HET-SR-2SC-LNM; format: functional
Method in brief: as §2

[19] = Index of sensitisation (IS) calculated as mean IC50 for cells incubated with ADM and of HET-SR-2SC-LNM; format: functional
Method in brief: as §2

[20] = Cytotoxicity against HET-SR-2SC-LNM cell line of hamster determined by MTT test; details: Mesocricetus auratus
[21] = Cytotoxicity against cell line HET-SR-2SC-LNM determined by MTT test; details: Mesocricetus auratus
[22] = Index of sensitisation (IS)in presence of ADM and 2SC/2O; format: functional
Method in brief: as §2

[23] = Cytotoxicity against cell line 2SC/20 determined by MTT test; details: Mesocricetus auratus
[24] = Index of sensitisation (IS)in presence of VBL and HET-SR-2SC-LNM; format: functional
Method in brief: as §2

[25] = Index of sensitisation (IS)in presence of ADM and HET-SR-2SC-LNM; format: functional
Method in brief: as §2

[26] = Index of sensitisation (IS)in presence of VBL and 2SC/2O; format: functional
Method in brief: as §2

[27] = Cytotoxicity against cell line […] and MRP determined by MTT test; format: functional; details: Homo sapiens
Method in brief: as §1

[28] = Intracellular uptake of drug in presence of ADM and absence of VRPin HET-SR-2SC-LNM cell line; details: Mesocricetus auratus
[29] = Intracellular uptake of drug in presence of 3H VBL and VRP in 2SC/20 cell line; details: Mesocricetus auratus
[30] = Intracellular uptake of drug in presence of ADM and VRP in 2SC/20 cell line; details: Mesocricetus auratus
[31] = Intracellular uptake of drug in presence of ADM and in absence of VRP in 2SC/20 cell line; details: Mesocricetus auratus
[32] = Intracellular uptake of drug in presence of 3H VBL and VRP in HET-SR-2SC-LNM cell line; details: Mesocricetus auratus
[33] = Intracellular uptake of drug in presence of 3H VBL and absence of VRPin HET-SR-2SC-LNM cell line; details: Mesocricetus auratus
[34] = Intracellular uptake of drug in presence of ADM and VRP in HET-SR-2SC-LNM cell line; details: Mesocricetus auratus
[35] = Intracellular uptake of drug in presence of 3H VBL and in absence of VRP in 2SC/20 cell line; details: Mesocricetus auratus

With `COc1cccc2c1C(=O)c1c(O)c3c(c(O)c1C2=O)C[C@@](O)(C(=O)CO)C[C@@H]3O[C@H]1C[C@H](N)[C@H](O)[C@H](C)O1` [DOXORUBICIN] the IC50 [1] was 0.62 µM and the IC50 [2] was 0.052 µM.

In the case of BLEOMYCIN, the IC50 [3] is reported as 0.519 µM and the IC50 [4] is reported as 0.517 µM.

With `COc1ccc(CNCCN(C/C=C(\C)CCC=C(C)C)Cc2ccc(OC)c(OC)c2)cc1OC.Cl` the IC50 [5] was 15 µM, the IC50 [6] was 25 µM and the IC50 (Homo sapiens [7]) was 18 µM. It also gave an IC50 [8] of 10 µM, an IS [9] of 12 and an IC50 (K562 [10]) of 125 µM. It also gave an IC50 [11] of 20 µM, an IC50 [12] of 55 µM and an IC50 (K562 [13]) of 125 µM. For the same molecule, the IS [14] was 11, the logP [15] was 4.51 and the IC50 [16] was 13 µM. For the same molecule, the IC50 (Homo sapiens [17]) was 40 µM, the IS [18] was 8 and the IS [19] was 2.

Work on `COc1cc2c(c(OC)c1OC)-c1ccc(OC)c(=O)cc1[C@@H](NC(C)=O)CC2` [COLCHICINE] yielded an IC50 [1] of 0.5 µM and an IC50 [2] of 0.025 µM.

For `COc1ccc(CNCCNCc2ccc(OC)c(OC)c2)cc1OC`, the IC50 [8] was 470 µM, the IC50 [20] was 520 µM and the logP [15] was 3.78.

`CC[C@]1(O)C[C@@H]2CN(CCc3c([nH]c4ccccc34)[C@@](C(=O)OC)(c3cc4c(cc3OC)N(C)[C@H]3[C@@](O)(C(=O)OC)[C@H](OC(C)=O)[C@]5(CC)C=CCN6CC[C@]43[C@@H]65)C2)C1` [VINBLASTINE] showed an IC50 [1] of 0.246 µM and an IC50 [2] of 0.018 µM.

`COc1ccc(CNCCN(C/C=C(\C)CC/C=C(\C)CCC=C(C)C)Cc2ccc(OC)c(OC)c2)cc1OC` gave an IC50 [8] of 13 µM, an IS [9] of 12 and an IS [14] of 12. For the same molecule, the IC50 [21] was 35 µM, the IS [18] was 6 and the IS [19] was 2.

Work on `COc1ccc(CNCCN(C/C=C(\C)CC/C=C(\C)CC/C=C(\C)CC/C=C(\C)CC/C=C(\C)CC/C=C(\C)CC/C=C(\C)CC/C=C(\C)CCC=C(C)C)Cc2ccc(OC)c(OC)c2)cc1OC` yielded an IC50 [6] of over 200 µM, an IC50 (Homo sapiens [7]) of 45 µM and an IS [22] of 6. For the same molecule, the IC50 (K562 [10]) was 250 µM, the IC50 [23] was 20 µM and the IC50 [11] was 55 µM. It also gave an IS [24] of 1, an IC50 [12] of 65 µM and an IC50 (K562 [13]) of 250 µM. The IC50 [21] was 80 µM, the IC50 (Homo sapiens [17]) was 86 µM and the IS [25] was 2. It also gave an IS [26] of 4 and an IC50 [27] of over 200 µM.

With `COc1ccc(CCN(C)CCCC(C#N)(c2ccc(OC)c(OC)c2)C(C)C)cc1OC` (configuration not stated) [VERAPAMIL HYDROCHLORIDE] the drug uptake [28] was 235 pmol/30 min, the drug uptake [29] was 23 pmol/mg protein and the IC50 (Homo sapiens [7]) was 230 µM. For the same molecule, the drug uptake [30] was 289 pmol/30 min, the IS [22] was 11 and the drug uptake [31] was 132 pmol/30 min. It also gave a drug uptake [32] of 29 pmol/mg protein, an IC50 (K562 [10]) of 100 µM and a drug uptake [33] of 22 pmol/mg protein. For the same molecule, the IC50 [11] was 470 µM, the IS [24] was 4 and the drug uptake [34] was 310 pmol/30 min. It also gave an IC50 (K562 [13]) of 100 µM, a drug uptake [35] of 10 pmol/mg protein and an IS [25] of 2. The IS [26] was 11.

Source: ChEMBL document CHEMBL1135662, “Effects of isoprenoid analogues of SDB-ethylenediamine on multidrug resistant tumor cells alone and in combination with chemotherapeutic drugs” (J Med Chem, 2002)
